This note sets out measurements from ChEMBL document CHEMBL3616420, “Nitrogenated honokiol derivatives allosterically modulate GABAA receptors and act as strong partial agonists” (Bioorg Med Chem, 2015).

Holding throughout (type): cell-based
Assay [1] addresses T1, GABA-A receptor; alpha-1/beta-2/gamma-2 (Homo sapiens) (UniProt P14867+P47870+P18507). As to the kind of experiment: Partial agonist activity at GABAAalpha1beta2gamma2s receptor (unknown origin) expressed in Xenopus laevis oocytes assessed as induction of chloride current by two-microelectrode voltage-clamp method relative to GABA. An outline of the steps:
(§1)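 Stage V–VI Xenopus laevis oocytes, defolliculated with 2 mg/mL collagenase, were injected with subunit cRNAs (approx. 300–3000 pg/nL/subunit) and stored at +18 °C in modified ND96 (pH 7.4). Chloride currents were recorded by two-microelectrode voltage clamp at +21 °C, holding potential −70 mV. Washout was 1.5 min at low compound concentrations and 30 min at high ones. Curves were fitted to a Hill equation. Values are mean ± SE from at least 3 oocytes and 2 batches.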

Assay [2] concerns the target T2, GABA-A receptor; alpha-1/beta-2/gamma-2 (Homo sapiens, UniProt P14867+P18507+P47870).
T2 sequence (P14867 whole entry): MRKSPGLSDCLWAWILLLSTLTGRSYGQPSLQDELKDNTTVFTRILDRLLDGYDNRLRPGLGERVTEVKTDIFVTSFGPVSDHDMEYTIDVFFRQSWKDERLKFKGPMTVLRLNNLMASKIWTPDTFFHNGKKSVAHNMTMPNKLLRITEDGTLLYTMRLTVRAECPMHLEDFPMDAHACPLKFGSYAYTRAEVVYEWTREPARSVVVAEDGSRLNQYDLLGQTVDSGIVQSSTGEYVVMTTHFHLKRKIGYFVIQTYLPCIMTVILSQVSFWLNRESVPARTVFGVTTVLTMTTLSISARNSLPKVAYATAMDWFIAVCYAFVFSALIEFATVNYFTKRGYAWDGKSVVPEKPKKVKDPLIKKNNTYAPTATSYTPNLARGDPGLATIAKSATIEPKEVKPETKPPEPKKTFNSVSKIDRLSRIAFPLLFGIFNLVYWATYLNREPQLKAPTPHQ
T2 sequence (P47870 whole entry): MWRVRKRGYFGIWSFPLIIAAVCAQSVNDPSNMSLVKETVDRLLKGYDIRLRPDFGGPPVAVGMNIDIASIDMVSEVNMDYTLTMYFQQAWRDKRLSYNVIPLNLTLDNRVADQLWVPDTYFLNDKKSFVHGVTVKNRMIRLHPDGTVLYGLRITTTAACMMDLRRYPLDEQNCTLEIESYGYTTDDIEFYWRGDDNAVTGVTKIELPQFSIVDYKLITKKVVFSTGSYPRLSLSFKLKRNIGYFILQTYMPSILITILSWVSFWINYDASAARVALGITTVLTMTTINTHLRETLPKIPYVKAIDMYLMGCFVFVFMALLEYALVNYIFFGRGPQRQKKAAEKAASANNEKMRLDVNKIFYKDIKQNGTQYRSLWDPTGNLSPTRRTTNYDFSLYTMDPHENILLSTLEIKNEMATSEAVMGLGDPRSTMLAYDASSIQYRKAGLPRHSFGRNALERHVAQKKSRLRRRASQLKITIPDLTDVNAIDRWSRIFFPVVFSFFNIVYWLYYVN
T2 sequence (P18507 whole entry): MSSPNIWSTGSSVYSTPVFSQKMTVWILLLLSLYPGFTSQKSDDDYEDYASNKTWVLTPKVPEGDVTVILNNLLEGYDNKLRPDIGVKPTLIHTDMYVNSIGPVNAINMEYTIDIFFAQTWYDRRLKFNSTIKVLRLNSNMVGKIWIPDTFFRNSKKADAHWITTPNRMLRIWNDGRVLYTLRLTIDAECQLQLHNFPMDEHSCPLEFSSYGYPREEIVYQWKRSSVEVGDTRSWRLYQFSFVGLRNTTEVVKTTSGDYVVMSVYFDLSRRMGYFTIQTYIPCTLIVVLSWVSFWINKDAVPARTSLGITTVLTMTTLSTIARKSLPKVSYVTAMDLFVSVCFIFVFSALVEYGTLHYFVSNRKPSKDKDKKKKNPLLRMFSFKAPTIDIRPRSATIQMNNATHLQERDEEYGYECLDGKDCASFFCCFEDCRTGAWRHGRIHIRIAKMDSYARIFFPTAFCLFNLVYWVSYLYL
As to the kind of experiment: Allosteric modulation of GABAAalpha1beta2gamma2s receptor (unknown origin) expressed in Xenopus laevis oocytes assessed as potentiation of GABA-induced chloride current by two-microelectrode voltage-clamp method. An outline of the steps:
as §1

Assay [3] concerns the target T1, GABA-A receptor; alpha-1/beta-2/gamma-2 (Homo sapiens). Nature of the assay: Allosteric modulation of GABAAalpha1beta2gamma2s receptor (unknown origin) expressed in Xenopus laevis oocytes assessed as potentiation of GABA-induced chloride current by two-microelectrode voltage-clamp method relative to GABA. An outline of the steps:
as §1

For assay [4], the target named is T2, GABA-A receptor; alpha-1/beta-2/gamma-2. Nature of the assay: Partial agonist activity at GABAAalpha1beta2gamma2s receptor (unknown origin) expressed in Xenopus laevis oocytes assessed as induction of chloride current by two-microelectrode voltage-clamp method.
Assay [5] addresses T1, GABA-A receptor; alpha-1/beta-2/gamma-2 (Homo sapiens). Nature of the assay: Allosteric modulation of GABAAalpha1beta2gamma2s receptor (unknown origin) expressed in Xenopus laevis oocytes assessed as potentiation of GABA-induced chloride current at 100 uM by two-microelectrode voltage-clamp method. An outline of the steps: (§2)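 Stage V–VI Xenopus oocytes were injected with 10–50 nL of DEPC-treated water carrying each GABAA subunit cRNA at about 300–3000 pg/nL/subunit. Oocytes were kept at +18 °C in modified ND96 (pH 7.4). Chloride currents were recorded by two-microelectrode voltage clamp at +21 °C, holding at −70 mV. Washout was lengthened at high drug concentrations. Values are mean SE from ≥3 oocytes and ≥2 batches.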

Assay [6] shares this target. As to the kind of experiment: Partial agonist activity at GABAAalpha1beta2gamma2s receptor (unknown origin) expressed in Xenopus laevis oocytes assessed as potentiation of GABA-induced chloride current at 100 uM by two-microelectrode voltage-clamp method. An outline of the steps:
as §2

Molecules are shown by their SMILES. Calls of active or inactive are those of the source. The rule behind the calls is not given here.

On to `CCCc1ccc(OCC)c(-c2cc(N)c(O)c(CCC)c2)c1`, for which the outcome in assay [1] was inactive. In addition, in assay [2], the EC50 (as a rule, the midpoint of the concentration-response curve) worked out at 20.4 µM. In addition, the Emax (in general, the size of the effect at its maximum, as opposed to the concentration needed) in assay [3] amounted to 118%.
Take `C=CCc1cc(NC(C)=O)c(O)c(-c2ccc(OC)c(CC=C)c2)c1`: the values for the 50% effective concentration (EC50) in assay [4] and in assay [2] were 68.1 µM and 5.3 µM, respectively. Moreover, the values for the maximal response (Emax) in assay [1] and in assay [3] were 63% and 142%, respectively.
In the case of `C=CCc1ccc(OC)c(-c2cc(N)c(O)c(CC=C)c2)c1`, the outcome in assay [5] and in assay [6] was Active. For the same molecule, the results for the EC50 in assay [4] and in assay [2] were 144 µM and 47.6 µM, respectively. Moreover, the values for the Emax in assay [1] and in assay [3] were 59% and 72%, respectively.
Consider `CCCc1ccc(OC)c(-c2cc(N)c(O)c(CCC)c2)c1`, for which the outcome in assay [5] and in assay [6] was Active. Besides, the figures for the EC50 in assay [4] and in assay [2] were 62.2 µM and 15.8 µM, respectively. Moreover, the Emax in assay [1] turned out to be 52%; in assay [3] it was 108%.
Turning to `C=CCc1ccc(OCC)c(-c2cc(N)c(O)c(CC=C)c2)c1`, the result in assay [1] was inactive. Moreover, in assay [2], the EC50 was 21.5 µM. For the same molecule, in assay [3], the Emax worked out at 91%.
Take `CCCc1cc(NC(C)=O)c(O)c(-c2ccc(OCC)c(CCC)c2)c1`: the outcome in assay [5] and in assay [6] was Active. Also, the EC50 in assay [4] worked out at 6.9 µM; in assay [2], 1.8 µM. The Emax was determined as 32% in assay [1] and 123% in assay [3].
As for `C=CCc1ccc(O)c(-c2ccc(O)c(CC=C)c2)c1` [HONOKIOL], in assay [4], the EC50 amounted to 76.2 µM. Further, the Emax in assay [1] is 78%.
On to `CCCc1cc(N)c(O)c(-c2ccc(OCC)c(CCC)c2)c1`, for which the outcome in assay [5] and in assay [6] was Active. Also, the values for the EC50 in assay [4] and in assay [2] were 33.2 µM and 14.4 µM, respectively. Further, the Emax came out at 29% in assay [1] and 93.7% in assay [3].
Regarding `CCCc1ccc(OC)c(-c2cc(CCC)c(O)c(NC(C)=O)c2)c1`, the outcome in assay [1] was inactive. Also, the EC50 in assay [2] was found to be 24.6 µM. Besides, in assay [3], the Emax amounted to 42.5%.
